Experimental data as given in PMC9071802 (RSC Advances, 2019).

Test system: P. aeruginosa MH602 lasB reporter strain (PlasB: gfp(ASV))
Assay: Quorum sensing inhibition assay, GFP fluorescence of lasB reporter strain
Type: cell-based, Pseudomonas aeruginosa
Settings: for inhibition at 62.5 µM / inhibition at 125 µM / inhibition at 250 µM: Pseudomonas aeruginosa; for inhibition at 62.5 µM: read-out: Percentage inhibition of GFP fluorescence, 62.5 μM; for inhibition at 62.5 µM / inhibition at 125 µM / inhibition at 250 µM / Percentage inhibition of GFP fluorescence: ± standard deviation, NA: no activity; for inhibition at 125 µM: read-out: Percentage inhibition of GFP fluorescence, 125 μM; for inhibition at 250 µM: read-out: Percentage inhibition of GFP fluorescence, 250 μM; for Percentage inhibition of GFP fluorescence: 250 μM, 250 µM
How it was run: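 The reporter is a chromosomal lasB promoter–gfp(ASV) fusion responsive to 3-oxododecanoyl-HSL. Cultures were grown overnight in LB10, then diluted 1:100 in ABT with 0.25% tryptone and 0.13% yeast extract plus ampicillin 100 µg mL⁻¹ and gentamicin 20 µg mL⁻¹. Test compound in DMSO was tested at 62.5, 125 or 250 µM, with 1% DMSO controls. Cultures were incubated at 37 °C and shaken briefly before each read. Fluorescence (ex 485/em 535 nm) and OD600 were read every 30 min for 20 h, in triplicate per experiment.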

SMILES | inhibition at 62.5 µM | inhibition at 125 µM | inhibition at 250 µM | Percentage inhibition of GFP fluorescence | QSI activity (at 62.5–250 μM)
CCCc1cn(CC(=O)Nc2nc3ccccc3[nH]2)nn1 [6a, N-(1H-Benzo[d]imidazol-2-yl)-2-(4-propyl-1H-1,2,3-triazol-1-yl)acetamide] | 25.1 ± 0.37% | 35.3 ± 20.4% | 50.5 ± 11.8% |  | 
CCCCCc1cn(CC(=O)Nc2nc3ccccc3[nH]2)nn1 [6b, N-(1H-Benzo[d]imidazol-2-yl)-2-(4-pentyl-1H-1,2,3-triazol-1-yl)acetamide] | 27.4 ± 2.36% | 38.8 ± 11.5% | 43.5 ± 6.23% |  | 
CCCCCCCc1cn(CC(=O)Nc2nc3ccccc3[nH]2)nn1 [6c, N-(1H-Benzo[d]imidazol-2-yl)-2-(4-heptyl-1H-1,2,3-triazol-1-yl)acetamide] | 25.7 ± 7.62% | 34.7 ± 11.6% | 42.8 ± 14.6% |  | 
CCCCCCCCCc1cn(CC(=O)Nc2nc3ccccc3[nH]2)nn1 [6d, N-(1H-Benzo[d]imidazol-2-yl)-2-(4-nonyl-1H-1,2,3-triazol-1-yl)acetamide] | 30.6 ± 7.62% | 41.9 ± 4.5% | 48.5 ± 12.7% |  | 
O=C(Cn1cc(Cn2cc(Cl)ccc2=O)nn1)Nc1nc2ccccc2[nH]1 [6f, N-(1H-Benzo[d]imidazol-2-yl)-2-(4-((5-chloro-2-oxopyridin-1(2H)-yl)methyl)-1H-1,2,3-triazol-1-yl)acetamide] | 36.1 ± 10.7% | 52.7 ± 11.9% | 58.8 ± 5.09% |  | 
O=C(Cn1cc(-c2ccccc2)nn1)Nc1nc2ccccc2[nH]1 [6g, N-(1H-Benzo[d]imidazol-2-yl)-2-(4-phenyl-1H-1,2,3-triazol-1-yl)acetamide] | 15.1 ± 5.83% | 17.4 ± 22% | 46 ± 10.2% |  | 
O=C(Cn1cc(-c2ccc(F)cc2)nn1)Nc1nc2ccccc2[nH]1 [6h, N-(1H-Benzo[d]imidazol-2-yl)-2-(4-(4-fluorophenyl)-1H-1,2,3-triazol-1-yl)acetamide] | 49 ± 12.3% | 54.9 ± 2.42% | 56.1 ± 1.77% |  | 
O=C(Cn1cc(-c2ccc(Cl)cc2)nn1)Nc1nc2ccccc2[nH]1 [6i, N-(1H-Benzo[d]imidazol-2-yl)-2-(4-(4-chlorophenyl)-1H-1,2,3-triazol-1-yl)acetamide] | 52.9 ± 8.86% | 60.5 ± 6.16% | 65 ± 8.25% |  | 
O=C(Cn1cc(-c2ccc(Br)cc2)nn1)Nc1nc2ccccc2[nH]1 [6j, N-(1H-Benzo[d]imidazol-2-yl)-2-(4-(4-bromophenyl)-1H-1,2,3-triazol-1-yl)acetamide] | 45.7 ± 5.44% | 46.2 ± 8.52% | 50.7 ± 10.9% |  | 
Cc1ccc(-c2cn(CC(=O)Nc3nc4ccccc4[nH]3)nn2)cc1 [6k, N-(1H-Benzo[d]imidazol-2-yl)-2-(4-(p-tolyl)-1H-1,2,3-triazol-1-yl)acetamide] | 36.8 ± 6.63% | 32.3 ± 22.2% | 35.9 ± 13.8% |  | 
CC(C)(C)c1ccc(-c2cn(CC(=O)Nc3nc4ccccc4[nH]3)nn2)cc1 [6l, N-(1H-Benzo[d]imidazol-2-yl)-2-(4-(4-(tert-butyl)phenyl)-1H-1,2,3-triazol-1-yl)acetamide] |  |  | 35.2 ± 8.78% |  | 
O=C(Cn1cc(-c2ccc(O)cc2)nn1)Nc1nc2ccccc2[nH]1 [6m, N-(1H-Benzo[d]imidazol-2-yl)-2-(4-(4-hydroxyphenyl)-1H-1,2,3-triazol-1-yl)acetamide] | 34.4 ± 4.97% | 45.7 ± 6.21% | 58.4 ± 7.75% |  | 
COc1ccc(-c2cn(CC(=O)Nc3nc4ccccc4[nH]3)nn2)cc1 [6n, N-(1H-Benzo[d]imidazol-2-yl)-2-(4-(4-methoxyphenyl)-1H-1,2,3-triazol-1-yl)acetamide] |  | 5.16 ± 16.6% | 20 ± 14% |  | 
O=C(Cn1cc(-c2ccc(C(F)(F)F)cc2)nn1)Nc1nc2ccccc2[nH]1 [6o, N-(1H-Benzo[d]imidazol-2-yl)-2-(4-(4-(trifluoromethyl)phenyl)-1H-1,2,3-triazol-1-yl)acetamide] | 57.5 ± 7.73% | 59.9 ± 7.99% | 64.2 ± 7.3% |  | 
O=C(Cn1cc(-c2cccc([N+](=O)[O-])c2)nn1)Nc1nc2ccccc2[nH]1 [6q, N-(1H-Benzo[d]imidazol-2-yl)-2-(4-(3-nitrophenyl)-1H-1,2,3-triazol-1-yl)acetamide] | 28.2 ± 10.2% | 36 ± 6.13% | 39.4 ± 5.14% |  | 
CCCc1cn(CC(=O)Nc2nc3cc(C)c(C)cc3[nH]2)nn1 [7a, N-(5,6-Dimethyl-1H-benzo[d]imidazol-2-yl)-2-(4-propyl-1H-1,2,3-triazol-1-yl)acetamide] | 19.9 ± 3.8% | 22.1 ± 14.7% | 31.8 ± 11% |  | 

SMILES | inhibition at 62.5 µM | inhibition at 125 µM | inhibition at 250 µM | Percentage inhibition of GFP fluorescence | QSI activity (at 62.5–250 μM)
CCCCCc1cn(CC(=O)Nc2nc3cc(C)c(C)cc3[nH]2)nn1 [7b, N-(5,6-Dimethyl-1H-benzo[d]imidazol-2-yl)-2-(4-pentyl-1H-1,2,3-triazol-1-yl)acetamide] | 16.9 ± 5.74% | 20.2 ± 11.5% | 26.6 ± 20.8% |  | 
CCCCCCCCCc1cn(CC(=O)Nc2nc3cc(C)c(C)cc3[nH]2)nn1 [7d, N-(5,6-Dimethyl-1H-benzo[d]imidazol-2-yl)-2-(4-nonyl-1H-1,2,3-triazol-1-yl)acetamide] | 37.1 ± 7.75% | 41.6 ± 5.08% | 44.6 ± 3.87% |  | 
Cc1cc2nc(NC(=O)Cn3cc(CSc4nc5ccccc5[nH]4)nn3)[nH]c2cc1C [7e, 2-(4-(((1H-Benzo[d]imidazol-2-yl)thio)methyl)-1H-1,2,3-triazol-1-yl)-N-(5,6-dimethyl-1H-benzo[d]imidazol-2-yl)acetamide] | 15.1 ± 9.82% |  | 16 ± 26.1% |  | 
Cc1cc2nc(NC(=O)Cn3cc(Cn4cc(Cl)ccc4=O)nn3)[nH]c2cc1C [7f, 2-(4-((5-Chloro-2-oxopyridin-1(2H)-yl)methyl)-1H-1,2,3-triazol-1-yl)-N-(5,6-dimethyl-1H-benzo[d]imidazol-2-yl)acetamide] | 26.1 ± 7.69% | 29 ± 13.6% | 36.8 ± 7.9% |  | 
Cc1cc2nc(NC(=O)Cn3cc(-c4ccccc4)nn3)[nH]c2cc1C [7g, N-(5,6-Dimethyl-1H-benzo[d]imidazol-2-yl)-2-(4-phenyl-1H-1,2,3-triazol-1-yl)acetamide] | 28.5 ± 8.41% | 29.9 ± 17.4% | 47.6 ± 14.4% |  | 
Cc1cc2nc(NC(=O)Cn3cc(-c4ccc(Br)cc4)nn3)[nH]c2cc1C [7h, 2-(4-(4-Bromophenyl)-1H-1,2,3-triazol-1-yl)-N-(5,6-dimethyl-1H-benzo[d]imidazol-2-yl)acetamide] | 31.2 ± 5.02% | 44.7 ± 14.3% | 57.6 ± 7.43% |  | 
Cc1ccc(-c2cn(CC(=O)Nc3nc4cc(C)c(C)cc4[nH]3)nn2)cc1 [7i, N-(5,6-Dimethyl-1H-benzo[d]imidazol-2-yl)-2-(4-(p-tolyl)-1H-1,2,3-triazol-1-yl)acetamide] |  | 14.9 ± 8.82% | 50.7 ± 12.3% |  | 
Cc1cc2nc(NC(=O)Cn3cc(-c4ccc(O)cc4)nn3)[nH]c2cc1C [7j, N-(5,6-Dimethyl-1H-benzo[d]imidazol-2-yl)-2-(4-(4-hydroxyphenyl)-1H-1,2,3-triazol-1-yl)acetamide] | 17.6 ± 6.21% | 24.2 ± 14.5% | > 40% | 44.73 ± 13.15% | 
COc1ccc(-c2cn(CC(=O)Nc3nc4cc(C)c(C)cc4[nH]3)nn2)cc1 [7k, N-(5,6-Dimethyl-1H-benzo[d]imidazol-2-yl)-2-(4-(4-methoxyphenyl)-1H-1,2,3-triazol-1-yl)acetamide] | 20.4 ± 2.59% | 24.3 ± 23.3% | > 40% | 40.82 ± 23.41% | 
Cc1cc2nc(NC(=O)Cn3cc(-c4ccc(C(F)(F)F)cc4)nn3)[nH]c2cc1C [7l, N-(5,6-Dimethyl-1H-benzo[d]imidazol-2-yl)-2-(4-(4-(trifluoromethyl)phenyl)-1H-1,2,3-triazol-1-yl)acetamide] | 36.1 ± 7.67% | 56.4 ± 5.85% | 65.8 ± 1.91% |  | 
Cc1cc2nc(NC(=O)Cn3cc(-c4ccc([N+](=O)[O-])cc4)nn3)[nH]c2cc1C [7m, N-(5,6-Dimethyl-1H-benzo[d]imidazol-2-yl)-2-(4-(4-nitrophenyl)-1H-1,2,3-triazol-1-yl)acetamide] | 21 ± 10.3% | 31.5 ± 16.2% | 53.9 ± 9.78% |  | 
Cc1cc2nc(NC(=O)Cn3cc(-c4cccc([N+](=O)[O-])c4)nn3)[nH]c2cc1C [7n, N-(5,6-Dimethyl-1H-benzo[d]imidazol-2-yl)-2-(4-(3-nitrophenyl)-1H-1,2,3-triazol-1-yl)acetamide] | 34.2 ± 7.43% | 34.4 ± 14.1% | 46.7 ± 4.87% |  | 
O=C(CCc1cn(CC(=O)NC2CCCCC2)nn1)Nc1nc2ccccc2[nH]1 [10a, N-(1H-Benzo[d]imidazol-2-yl)-3-(1-(2-(cyclohexylamino)-2-oxoethyl)-1H-1,2,3-triazol-4-yl)propanamide] | 38.4 ± 7.72% | 42.4 ± 8.46% | 47.4 ± 2.69% |  | 38–47%
O=C(Cn1cc(CCC(=O)Nc2nc3ccccc3[nH]2)nn1)Nc1ccccn1 [10b, N-(1H-Benzo[d]imidazol-2-yl)-3-(1-(2-oxo-2-(pyridin-2-ylamino)ethyl)-1H-1,2,3-triazol-4-yl)propanamide] | 4.4 ± 2.93% | 15.6 ± 7.17% | 28.5 ± 17.5% |  | 
O=C(CCCc1cn(CC(=O)NC2CCCC2)nn1)Nc1nc2ccccc2[nH]1 [11a, N-(1H-Benzo[d]imidazol-2-yl)-4-(1-(2-(cyclopentylamino)-2-oxoethyl)-1H-1,2,3-triazol-4-yl)butanamide] | 42.3 ± 10.3% | 45.9 ± 8.18% | 51.2 ± 7.1% |  | 
